Measured values published in the RNAGym collection of RNA variant scans (doi:10.1126/science.aae0568).
Fewer inactive variants are shown than the library holds.

B1: tRNA (parent)
chain: GUUCCGUUGGCGUAAUGGUAACGCGUCUCCCUCCUAAGGAGAAGACUGCGGGUUCGAGUCCCGUACGGAACG

Variants of: B1
Test: yeast fitness relative to wild type (ratio to wild type); higher = fitter; tRNA-Arg(CCU), competitive growth, 37 C, YPD
Outline: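 For this measurement, the tRNA-Arg(CCU) gene was varied by chemical synthesis at a 3% per-site mutation rate across 69 sites, and each variant was placed at the native genomic locus in Saccharomyces cerevisiae. The pooled strains went through a 24-hour competition in YPD at 37°C in six parallel replicates, with amplicons from start and end populations read by 100-nucleotide paired-end sequencing. Darwinian fitness relative to wild type followed from the change in each genotype's frequency. Genotypes needed ≥ 100 starting reads, and estimates < 0.5 were set to 0.5.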
With G12A A15G C31A the yeast fitness was ≤ 0.5. G12A A43U C62U gave a yeast fitness of 0.807. With G12A A20U C34A C55G C66A the yeast fitness was ≤ 0.5. With G12A A37G U59C the yeast fitness was ≤ 0.5. In the case of G12A C27U C30A C55U A57C, the yeast fitness is reported as ≤ 0.5. For G12A C24G C29A U47A C62A, the yeast fitness was ≤ 0.5. With G12A A65C C66U G67U the yeast fitness was 0.612. With G12A G39C G67A the yeast fitness was ≤ 0.5. With C11U U59A U64G the yeast fitness was ≤ 0.5. With G12A G23A U35G A36G A57C C62U the yeast fitness was ≤ 0.5. With G12A A40C C55A the yeast fitness was ≤ 0.5. For G12A A21U C66U A69C, the yeast fitness was ≤ 0.5. G12A C22A gave a yeast fitness of 1.03. G12A C22U gave a yeast fitness of 0.873. For G12A C29A C31G C60A, the yeast fitness was ≤ 0.5. For G12A G50A C60A, the yeast fitness was ≤ 0.5. For G12A C27G A70C, the yeast fitness was ≤ 0.5. In the case of G12A G23C C24A G25A, the yeast fitness is reported as ≤ 0.5. With G12A A42G the yeast fitness was 0.837. G12A A20U G25C U53A gave a yeast fitness of 0.599. With G12A A42C C55U the yeast fitness was ≤ 0.5. In the case of G12A A14U U54A A57U, the yeast fitness is reported as ≤ 0.5. In the case of G12A A40C A69C, the yeast fitness is reported as 0.757. In the case of G12A A37C A45C G52C A70U, the yeast fitness is reported as ≤ 0.5. Work on G12A G25A A65G yielded a yeast fitness of 0.682. G12A G25A A65U showed a yeast fitness of 0.756. With G12A A42G A45G U54A C62A the yeast fitness was ≤ 0.5. In the case of G12A A14C C34G C55U, the yeast fitness is reported as ≤ 0.5. For G12A A15C A45U, the yeast fitness was 0.87. In the case of G12A C24G C29A C55U C61G A65G G68A, the yeast fitness is reported as ≤ 0.5. In the case of G12A G18C C27U C55A, the yeast fitness is reported as ≤ 0.5. In the case of G12A C24U G58A U59A A65U, the yeast fitness is reported as ≤ 0.5. With G12A G48C G67C the yeast fitness was ≤ 0.5. With G12A C30U U47A U54C the yeast fitness was ≤ 0.5. With G12A A20U C31A G52A C66U the yeast fitness was ≤ 0.5. With G12A A37G G39C A57C the yeast fitness was ≤ 0.5. In the case of G12A A14C C31U C49G C60A, the yeast fitness is reported as ≤ 0.5. G12A U13A G41C A45C showed a yeast fitness of 0.546. With G12A C33G G39C A69C the yeast fitness was ≤ 0.5. For G12A A21C C24A A69C, the yeast fitness was 0.933. With G12A A14G C30G C46A the yeast fitness was 0.882. With G12A A20C C61G C66A the yeast fitness was ≤ 0.5. With G12A A15G C49U A65C A70G the yeast fitness was ≤ 0.5. Variant G12A C46U A65U has a yeast fitness of 0.998. Variant G12A A65C has a yeast fitness of 0.851. G12A C24U C31G gave a yeast fitness of 0.532. Variant G12A A21G C24G U28G C46U has a yeast fitness of 0.582. In the case of G12A C29A G68A A69C, the yeast fitness is reported as ≤ 0.5. Variant G12A G56C has a yeast fitness of 0.764. Variant G12A A15C C46G has a yeast fitness of 0.567. In the case of G12A C22U C31G G48C, the yeast fitness is reported as ≤ 0.5. With G12A G25A G67A the yeast fitness was 0.625. In the case of G12A A14G A20G G63A, the yeast fitness is reported as ≤ 0.5. In the case of C11U U59A G67A, the yeast fitness is reported as 0.542. In the case of G12A C24G C33G A36C A37C A42C A65U, the yeast fitness is reported as ≤ 0.5. In the case of G12A C30G U47C U54C, the yeast fitness is reported as ≤ 0.5. With G12A G58A the yeast fitness was 0.924. G12A C30A A70U showed a yeast fitness of 0.759. With G12A C24U G38C C62G the yeast fitness was ≤ 0.5. With G12A A15U G51A A65U the yeast fitness was ≤ 0.5. In the case of G12A C49G A69C, the yeast fitness is reported as 0.551. For G12A A45G U47C U59A, the yeast fitness was ≤ 0.5. With G12A A36G C55U A69U the yeast fitness was ≤ 0.5. For G12A C27G A36U, the yeast fitness was 0.599. With G12A A14G C24G A40U C46A G52C the yeast fitness was ≤ 0.5. For G12A G23A C49U C60U G67A, the yeast fitness was ≤ 0.5. With G12A A40G C46A C61U the yeast fitness was ≤ 0.5. In the case of G12A C31U C55G G67C, the yeast fitness is reported as ≤ 0.5. With G12A C24U C34U G58C C62G G67A the yeast fitness was 0.542. Work on G12A C29G C34U A36C C61A yielded a yeast fitness of 0.553. Variant G12A C24G A43C C62U A65G has a yeast fitness of 0.636. With G12A A36C the yeast fitness was 0.628. Work on G12A A36G yielded a yeast fitness of 0.906. With G12A A36U A37C A43G A57U the yeast fitness was ≤ 0.5. Work on G12A C24U C34G yielded a yeast fitness of 0.696. For G12A C24U C34U, the yeast fitness was 0.519. For G12A C27U C30G A42G C55U A57C, the yeast fitness was ≤ 0.5. In the case of G12A A21G C31A A65U A70U, the yeast fitness is reported as ≤ 0.5. G12A G18C C33U A69C showed a yeast fitness of 0.528. With G12A A37G A65C the yeast fitness was ≤ 0.5. In the case of G12A G39C C66U, the yeast fitness is reported as 0.572. With G12A A43U A45C G67C G68U the yeast fitness was ≤ 0.5. With G12A C55A G67A A70G the yeast fitness was ≤ 0.5. G12A A43C C46U showed a yeast fitness of 0.764. With G12A A14C C27G C46G A65G the yeast fitness was ≤ 0.5. For G12A C29A A45G, the yeast fitness was ≤ 0.5. With G12A G17C G25C C29G A36U G39A C46U C55U the yeast fitness was ≤ 0.5. For G12A C29A A42U C46U C55A G56C, the yeast fitness was ≤ 0.5. With G12A C27G A40G the yeast fitness was ≤ 0.5. For G12A A15G A65C A69C, the yeast fitness was ≤ 0.5. Variant G12A C29U has a yeast fitness of 0.735. With G12A C27G A43G U64G the yeast fitness was ≤ 0.5. G12A C27G C34A C49A C60G C61U gave a yeast fitness of 0.527. Work on G12A C31U G41A yielded a yeast fitness of 0.686. With G12A C24A A36C A70C the yeast fitness was ≤ 0.5. Work on G12A G58U A70G yielded a yeast fitness of 0.538. For G12A A14U C66A, the yeast fitness was ≤ 0.5. For G12A A20C U54C C62U A70G, the yeast fitness was ≤ 0.5. G12A C22G G52C G58C A65U showed a yeast fitness of 0.53. Variant G12A A15G G48A has a yeast fitness of 0.763. With G12A G17C C66U the yeast fitness was ≤ 0.5. For G12A C34A A43G, the yeast fitness was 0.531. In the case of G12A A21U C55G C60A C61G C66G, the yeast fitness is reported as ≤ 0.5. In the case of G12A G23C C55G A69C, the yeast fitness is reported as 0.561. With G12A A36G U47G A65U the yeast fitness was 0.646. G12A G17A G18A A36G A42U C46U C55U showed a yeast fitness of 0.581. For G12A A21C U35G G51A, the yeast fitness was ≤ 0.5. For G12A G41C C60G A70U, the yeast fitness was ≤ 0.5. For G12A A20U C49U U53G A65G, the yeast fitness was ≤ 0.5. In the case of G12A A20G U26C C29U C31G C33U A42U, the yeast fitness is reported as ≤ 0.5. With G12A G17A A21C C29U the yeast fitness was ≤ 0.5. In the case of G12A G63A G67A, the yeast fitness is reported as ≤ 0.5. With G12A C61A A65U the yeast fitness was ≤ 0.5. With G12A G17U C49G C60U G68A the yeast fitness was ≤ 0.5. G12A C22G A57C gave a yeast fitness of 0.549. In the case of G12A C27G C55A C66U, the yeast fitness is reported as ≤ 0.5. For G12A C27G U32G G67C, the yeast fitness was ≤ 0.5. With G12A C33A A40G A70U the yeast fitness was ≤ 0.5. For G12A C29U U64A, the yeast fitness was ≤ 0.5. With G12A A57C A65C A70C the yeast fitness was ≤ 0.5. G12A C46U G51C A70U showed a yeast fitness of 0.534. In the case of G12A G38A G56C C62A A65C, the yeast fitness is reported as ≤ 0.5. For G12A A42U C60G A69G, the yeast fitness was ≤ 0.5. In the case of G12A C49A G51A, the yeast fitness is reported as ≤ 0.5. In the case of G12A C22A C24A A36U U53A, the yeast fitness is reported as ≤ 0.5. In the case of G12A G51A A65G, the yeast fitness is reported as ≤ 0.5. With G12A A20G A45U C49G G52C the yeast fitness was ≤ 0.5. In the case of G12A A40C C61A, the yeast fitness is reported as ≤ 0.5. With G12A C24U U64G the yeast fitness was ≤ 0.5. With G12A A14C G50C the yeast fitness was 0.535. In the case of G12A C46U U53A, the yeast fitness is reported as ≤ 0.5. In the case of G12A A70C, the yeast fitness is reported as 0.936. For G12A A42C C49A C61U, the yeast fitness was ≤ 0.5. G12A C27A G56C gave a yeast fitness of 0.533. With G12A A20C C62G the yeast fitness was ≤ 0.5. With G12A A15C C31U C62U C66G A70G the yeast fitness was ≤ 0.5. For G12A C22U A37U G50C C66U, the yeast fitness was 0.538. With G12A G44C G67A the yeast fitness was 0.513. G12A A69G gave a yeast fitness of 0.907. Work on G12A A69C yielded a yeast fitness of 0.866. With G12A A69U the yeast fitness was 1.03. Variant G12A A15G C22A has a yeast fitness of 0.705. With G12A G44U G68C the yeast fitness was ≤ 0.5. In the case of G12A C27U G51C A57U, the yeast fitness is reported as 0.534. For G12A A21G C34U, the yeast fitness was ≤ 0.5. In the case of G12A C46U G51C, the yeast fitness is reported as ≤ 0.5. For G12A A20U G56C G58C, the yeast fitness was ≤ 0.5. With G12A G50C U64C the yeast fitness was 0.692. In the case of G12A U13C A15G U64C, the yeast fitness is reported as 0.738. In the case of G12A A20C A69U, the yeast fitness is reported as 0.811. For G12A A36C G41C, the yeast fitness was ≤ 0.5. Variant G12A G67A has a yeast fitness of 0.857. G12A A36G U47G gave a yeast fitness of 0.584. G12A G44A G67C gave a yeast fitness of 0.62. With G12A G18A C27U C46U G48A the yeast fitness was ≤ 0.5. With G12A U13A A14G A21G C33U C62G the yeast fitness was ≤ 0.5. In the case of G12A A15C G39C C46U, the yeast fitness is reported as ≤ 0.5. In the case of G12A C24G U35A A40U G41A A42C, the yeast fitness is reported as ≤ 0.5. For G12A G18C U19C C29U, the yeast fitness was ≤ 0.5. G12A C27U gave a yeast fitness of 0.942. In the case of G12A C27A, the yeast fitness is reported as 0.844. With G12A C27G the yeast fitness was 0.71. For G12A C62U G63A, the yeast fitness was ≤ 0.5. G12A G18A A21U G41A gave a yeast fitness of 0.877. G12A A14G A37U gave a yeast fitness of 0.551. In the case of G12A C30A C46G, the yeast fitness is reported as 0.649. G12A C22G C31G showed a yeast fitness of 0.662.
